The record followed here is ChEMBL document CHEMBL4393678, “Novel Tetrahydroquinazolinamines as Selective Histamine 3 Receptor Antagonists for the Treatment of Obesity” (J Med Chem, 2019).

The pIC50 is the IC50 on a negative log10 scale, so that one unit is a factor of ten. A word on the Tmax: it is the time at which the peak concentration occurs. By AUC(0-t) is commonly meant the area under the concentration-time curve up to a stated or last time point. A word on the Cmax: it is the peak of the concentration-time curve.

The structures appear in SMILES notation. pIC50: −log10 of the molar value. Active and inactive are the calls of the source. The rule behind the calls is not given here.

One series addresses Histamine H3 receptor (Homo sapiens, UniProt Q9Y5N1). Kind of series: Antagonist activity at recombinant human Gi-coupled H3 receptor expressed in HEK293T cells assessed as reduction in histamine-induced inhibition of forskolin-stimulated cAMP accumulation preincubated for 10 to 15 followed by histamine addition for 10 mins and subsequent forskolin-stimulation by Glo-sensor assay. Type of series: functional, cell-based. On the technique in general: cAMP levels reflect the balance of adenylyl cyclase and phosphodiesterase activity.

Series [1] addresses Histamine H1 receptor (Homo sapiens) (UniProt P35367). The series can be described thus: Antagonist activity at H1R (unknown origin) expressed in HEK293 cells harboring luc2P/NFAT-RE plasmid at 10 uM after 6 to 8 hrs by luciferase reporter gene assay. The format is cell-based. The method in brief:
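NFAT-RE luciferase assay in HEK293T cells transiently co-transfected with luc2P/NFAT-RE plasmid and receptor plasmid. Cells plated in DMEM and incubated overnight at 37 °C, 5% CO₂. Compounds and reference ligands applied for 6-8 h. Luciferase read after adding Bright-Glo substrate (1 mg/ml final).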
On the technique in general: In a reporter assay the amount or activity of a reporter protein is the signal.

The target of series [2] is D(2) dopamine receptor (Homo sapiens) (UniProt P14416). The series can be described thus: Agonist activity at Gi-coupled D2 receptor (unknown origin) expressed in HEK293T cells assessed as inhibition of forskolin-stimulated cAMP accumulation preincubated for 10 to 15 followed by forskolin-stimulation by Glo-sensor assay. Type of series: functional, cell-based.
Series [3] shares this target. Kind of series: Antagonist activity at Gi-coupled D2 receptor (unknown origin) expressed in HEK293T cells assessed as reduction in […] inhibition of forskolin-stimulated cAMP accumulation preincubated for 10 to 15 followed by […] for 10 mins and subsequent forskolin-stimulation by Glo-sensor assay. Type of series: functional, cell-based.

Series [4] addresses Kappa-type opioid receptor (Homo sapiens) (UniProt P41145). The series can be described thus: Agonist activity at Gi-coupled KOR (unknown origin) expressed in HEK293T cells assessed as inhibition of forskolin-stimulated cAMP accumulation preincubated for 10 to 15 followed by forskolin-stimulation by Glo-sensor assay. The format is functional, cell-based.
Series [5] can be described thus: Tmax in C57BL/6J mouse serum at 20 mg/kg, po by LC-MS/MS analysis. Type of series: ADME, organism-based. The method in brief:
(§1)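 Male C57BL/6J mice (6-8 weeks, 20 ± 5 g) fasted overnight (12-16 h) got a single 20 mg/kg oral dose as 2.5 mg/mL suspension in 1% w/v gum acacia; n=5 per time point. Serum and brain (PBS homogenate 1:6 w/v) sampled up to 24 h. Parent and demethylated metabolite quantified by LC-MS/MS after liquid-liquid extraction (C18, MRM, phenacetin internal standard; linear 0.25-200 ng/mL). Two-compartment open model fit.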

A short description of series [6]: AUClast in C57BL/6J mouse serum at 20 mg/kg, po by LC-MS/MS analysis. Type of series: ADME, organism-based. Further details: dose 20 mg/kg, route oral, time 0 - last. The method in brief: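 Male C57BL/6J mice, 6-8 weeks, 20 ± 5 g, fasted overnight (12-16 h), n = 5 per time point. Single 20 mg/kg oral dose given by feeding needle as a 2.5 mg/mL suspension in 1% w/v gum acacia and water. Serum and brain (homogenized 1:6 w/v in PBS) sampled up to 24 h. Liquid-liquid extraction, then LC-MS/MS in positive MRM mode with phenacetin as internal standard. Linear range 0.25-200 ng/mL. Non-compartmental and compartmental analysis.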

In series [7] the test system is Mus musculus. Kind of series: Anti-obesity activity in high fat diet-induced obese C57BL/6J mouse model assessed as reduction in body weight at 10 mg/kg, po measured up to 39 days. Type of series: functional, organism-based.
The nature of series [8]: Cmax in C57BL/6J mouse brain assessed as 4-(2-Amino-8-methyl-5,6,7,8-tetrahydroquinazolin-4-yl)phenol level at 20 mg/kg, po by LC-MS/MS analysis. The format is ADME, organism-based. Further details: dose 20 mg/kg, route oral. The following applies: in vivo. In short, it runs like this: as §1
Series [9] can be described thus: fCmax in C57BL/6J mouse brain by equilibrium dialysis method. The format is ADME, tissue-based. In short, it runs like this: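 Unbound brain level derived from brain concentration after 20 mg/kg oral dose, multiplied by unbound fraction from brain-homogenate equilibrium dialysis; given at Cmax and at 4 h.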
(Equilibrium dialysis compares concentrations on both sides of a semipermeable membrane.)

Series [10] deals with Mus musculus. The series can be described thus: Anorexic effect in high fat diet-induced obese C57BL/6J mouse model assessed as reduction in cumulative food intake at 20 mg/kg, po pretreated for 30 mins followed by food addition measured after 4 hrs relative to control. The format is functional. Further details: scale not given: the % may be the effect or the level left. In short, it runs like this: (§2)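 Mice starved 12 h (8:00 am to 8:00 pm) with water available, then housed singly. Compound given orally in 5% gum acacia in normal saline; vehicle group received the same. Cumulative food intake measured over 4 h of the night phase (9:00 pm to 1:00 am), starting 30 min after dosing. Antagonism arms: imitet 5 mg/kg i.p. 30 min before compound, or α-methyl-DL-histidine 20 mg/kg i.p. 2 h before.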

Series [11] deals with Mus musculus. The series can be described thus: Anorexic effect in 12 hrs fasted db/db-induced obese C57BL/6J mouse model assessed as reduction in cumulative food intake at 10 mg/kg, po pretreated for 30 mins followed by food addition measured after 4 hrs. The format is functional, organism-based. The method in brief:
as §2

Series [12] in a line: Toxicity in lean C57BL/6J mouse assessed as change in body fat mass at 10 to 20 mg/kg, po measured after 6 weeks. The following applies: in vivo, 1008 h. The format is organism-based.
Series [13] deals with Mus musculus. The series can be described thus: Anti-obesity activity in 16 hrs fasted db/db-induced obese C57BL/6J mouse model assessed as improvement in glucose homeostasis at 20 mg/kg, po treated prior to glucose addition measured after 15 to 120 mins by IPGTT. Type of series: functional, organism-based. In short, it runs like this:
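Mice fasted 16 h; baseline tail-vein glucose read by glucometer. Glucose given i.p. at 2 g/kg (C57BL/6J) or 1 g/kg (db/db).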

Sequence of D(2) dopamine receptor (Homo sapiens) (P14416 whole entry): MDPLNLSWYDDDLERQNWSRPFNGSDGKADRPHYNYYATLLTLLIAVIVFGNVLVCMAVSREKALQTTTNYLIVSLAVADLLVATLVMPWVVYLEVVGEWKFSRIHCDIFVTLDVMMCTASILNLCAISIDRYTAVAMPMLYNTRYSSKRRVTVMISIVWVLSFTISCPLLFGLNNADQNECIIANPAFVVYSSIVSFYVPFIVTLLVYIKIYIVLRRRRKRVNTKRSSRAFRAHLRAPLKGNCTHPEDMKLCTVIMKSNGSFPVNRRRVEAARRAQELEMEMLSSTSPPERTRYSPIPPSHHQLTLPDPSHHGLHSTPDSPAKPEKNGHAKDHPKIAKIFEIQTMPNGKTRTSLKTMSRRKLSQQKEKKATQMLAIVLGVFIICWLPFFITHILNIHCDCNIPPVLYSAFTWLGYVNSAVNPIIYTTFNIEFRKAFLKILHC
Sequence of Histamine H3 receptor (Q9Y5N1 whole entry): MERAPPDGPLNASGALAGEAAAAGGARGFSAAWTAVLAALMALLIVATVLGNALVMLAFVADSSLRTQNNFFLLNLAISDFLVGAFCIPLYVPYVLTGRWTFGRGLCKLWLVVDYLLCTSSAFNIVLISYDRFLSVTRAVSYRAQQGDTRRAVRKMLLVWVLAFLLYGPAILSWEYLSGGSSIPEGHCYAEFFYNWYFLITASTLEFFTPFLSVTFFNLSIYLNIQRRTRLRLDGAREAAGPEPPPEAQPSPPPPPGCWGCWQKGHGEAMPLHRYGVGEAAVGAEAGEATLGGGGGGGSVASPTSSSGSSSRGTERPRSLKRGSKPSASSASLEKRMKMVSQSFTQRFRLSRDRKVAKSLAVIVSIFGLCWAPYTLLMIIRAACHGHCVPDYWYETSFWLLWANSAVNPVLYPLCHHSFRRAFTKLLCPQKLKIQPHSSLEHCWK
Sequence of Kappa-type opioid receptor (Homo sapiens) (P41145 whole entry): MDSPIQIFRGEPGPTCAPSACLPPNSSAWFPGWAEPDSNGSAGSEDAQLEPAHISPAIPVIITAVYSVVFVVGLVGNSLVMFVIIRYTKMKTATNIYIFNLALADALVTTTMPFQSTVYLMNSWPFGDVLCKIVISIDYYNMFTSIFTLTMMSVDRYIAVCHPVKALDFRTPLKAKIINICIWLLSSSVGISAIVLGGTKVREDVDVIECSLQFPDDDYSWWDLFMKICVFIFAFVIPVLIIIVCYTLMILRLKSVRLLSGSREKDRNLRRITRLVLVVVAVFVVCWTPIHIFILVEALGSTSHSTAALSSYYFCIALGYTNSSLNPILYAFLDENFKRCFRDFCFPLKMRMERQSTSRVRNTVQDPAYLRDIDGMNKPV
Sequence of Histamine H1 receptor (Homo sapiens) (P35367 whole entry): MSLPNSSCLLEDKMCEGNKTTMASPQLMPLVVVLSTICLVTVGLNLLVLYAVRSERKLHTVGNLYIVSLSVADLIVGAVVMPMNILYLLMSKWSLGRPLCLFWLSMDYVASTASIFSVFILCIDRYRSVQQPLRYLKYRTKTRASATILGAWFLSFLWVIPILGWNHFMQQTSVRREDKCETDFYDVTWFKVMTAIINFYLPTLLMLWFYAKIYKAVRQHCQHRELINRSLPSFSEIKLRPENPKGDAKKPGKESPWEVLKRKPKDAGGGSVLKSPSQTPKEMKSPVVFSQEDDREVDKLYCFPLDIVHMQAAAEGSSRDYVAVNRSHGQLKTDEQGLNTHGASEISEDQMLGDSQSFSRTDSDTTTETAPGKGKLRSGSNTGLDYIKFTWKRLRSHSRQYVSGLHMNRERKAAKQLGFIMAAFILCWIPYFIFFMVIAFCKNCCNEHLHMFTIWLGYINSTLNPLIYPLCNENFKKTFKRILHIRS

`COc1ccc(-c2nc(N)nc3c2CCCC3C)cc1` (racemic): at Histamine H3 receptor, the pIC50 is 7.40. Besides, the inhibition entry in series [1], in series [2], in series [3] and in [4] was “inactive” throughout. For the same compound, the Tmax in series [5] came out at 15 min. Further, the AUC(0-t) in series [6] is 1920 ng·h/mL. Also, the outcome with Mus musculus [7] and in the series on Mus musculus [11] was inactive. Besides, in [8], the Cmax is 101 ng/g. Moreover, the fCmax in series [9] turned out to be 334.7 nM. Further, the Activity with Mus musculus [10] is listed as 28%; in series [12], “Non-Toxic”. For the same compound, the result in the series on Mus musculus [13] was Active.
